Assay results as given in ChEMBL document CHEMBL1149292, “A rational utilization of high-throughput screening affords selective, orally bioavailable 1-benzyl-3-carboxyazetidine sphingosine-1-phosphate-1 receptor agonists” (J Med Chem, 2004).
Active and inactive are the calls of the source. No cut-off for these calls is given here.

Key:
[1] = target: T1, Sphingosine 1-phosphate receptor 1 (Homo sapiens, UniProt P21453); assay: Displacement of [33P]sphingosine 1 phosphate from human S1P1 receptor expressed in CHO cells; assay type: cell-based
[2] = target: Sphingosine 1-phosphate receptor 5 (Homo sapiens, UniProt Q9H228); assay: Displacement of [33P]sphingosine 1 phosphate from human S1P5 receptor expressed in CHO cells; assay type: cell-based
Summary of the method: (§1)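 Competition binding with [33P]-labeled S1P on membranes of CHO cells stably expressing each human S1P receptor. Values are the mean of n = 3 determinations.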

[3] = target: T2, Sphingosine 1-phosphate receptor 3 (Homo sapiens, UniProt Q99500); assay: Displacement of [33P]sphingosine 1 phosphate from human S1P3 receptor expressed in CHO cells; assay type: cell-based
[4] = target: T3, Sphingosine 1-phosphate receptor 4 (Homo sapiens, UniProt O95977); assay: Displacement of [33P]sphingosine 1 phosphate from human S1P4 receptor expressed in CHO cells; assay type: cell-based; summary of the method: as §1
T3 sequence (O95977 whole entry): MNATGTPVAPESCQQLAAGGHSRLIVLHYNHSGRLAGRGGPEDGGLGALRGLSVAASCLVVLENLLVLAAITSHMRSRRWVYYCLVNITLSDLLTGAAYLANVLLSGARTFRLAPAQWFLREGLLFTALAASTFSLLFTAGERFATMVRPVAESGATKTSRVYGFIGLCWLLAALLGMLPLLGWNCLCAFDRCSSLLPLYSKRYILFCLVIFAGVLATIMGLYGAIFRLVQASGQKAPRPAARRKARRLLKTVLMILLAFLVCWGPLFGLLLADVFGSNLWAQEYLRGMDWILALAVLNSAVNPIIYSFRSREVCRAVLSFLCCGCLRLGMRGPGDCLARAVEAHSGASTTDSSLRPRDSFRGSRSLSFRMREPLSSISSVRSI

[5] = target: Sphingosine 1-phosphate receptor 2 (Homo sapiens, UniProt O95136); assay: Displacement of [33P]sphingosine 1 phosphate from human S1P2 receptor expressed in CHO cells; assay type: cell-based
[6] = target: T1, Sphingosine 1-phosphate receptor 1; assay: Activity at human S1P1 receptor expressed in CHO cells by [35S]GTPgammaS binding assay; assay type: functional, cell-based
Summary of the method: (§2)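 Agonism measured as ligand-induced [35S]-GTPγS binding to membranes of CHO cells stably expressing the human S1P receptor.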

[7] = system: Mus musculus; assay: Decrease in peripheral blood lymphocytes in po dosed mouse after 3 hrs; assay type: functional
Summary of the method: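 Compound given orally to mice. Peripheral blood lymphocyte counts taken 3 h after dosing, expressed as average percent decrease in n = 3 animals versus controls (n = 3). ED50 from dose-titration.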

[8] = Oral bioavailability in rat; assay type: ADME, organism-based; details: in vivo
[9] = Half life in rat; assay type: ADME, organism-based; details: in vivo
[10] = Plasma clearance in rat at 2 mg/kg, po and 1 mg/kg, iv; assay type: ADME, organism-based
Summary of the method: (§3)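 Rat PK at 2.0 mpk po and 1.0 mpk iv. Plasma compound levels measured.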

[11] = target: T2, Sphingosine 1-phosphate receptor 3; assay: Activity at human S1P3 receptor expressed in CHO cells by [35S]GTP-gamma-S binding assay; assay type: functional, cell-based; summary of the method: as §2
[12] = Half life in rat at 2 mg/kg, po and 1 mg/kg, iv; assay type: ADME, organism-based; details: in vivo; summary of the method: as §3
[13] = Bioavailability in rat at 2 mg/kg, po and 1 mg/kg, iv; assay type: ADME, organism-based; details: in vivo; summary of the method: as §3
[14] = Volume of distribution at steady state in rat at 2 mg/kg, po and 1 mg/kg, iv; assay type: ADME, organism-based; details: in vivo, read-out: Vdss
[15] = Cmax in rat at 2 mg/kg, po and 1 mg/kg, iv; assay type: ADME, organism-based; details: in vivo; summary of the method: as §3
[16] = Bioavailability in Beagle dog at 1 mg/kg, po and 0.5 mg/kg, iv; assay type: ADME, organism-based, Canis lupus familiaris; details: in vivo
Summary of the method: (§4)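 Single-dose PK at 1.0 mpk po and 0.5 mpk iv. Plasma compound levels measured.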

[17] = system: Canis familiaris; assay: Cmax in Beagle dog at 1 mg/kg, po and 0.5 mg/kg, iv; assay type: ADME, organism-based, Canis lupus familiaris; details: in vivo; summary of the method: as §4
[18] = system: Canis familiaris; assay: Plasma clearance in Beagle dog at 1 mg/kg, po and 0.5 mg/kg, iv; assay type: ADME, organism-based, Canis lupus familiaris; details: in vivo; summary of the method: as §4
[19] = Plasma clearance in rhesus monkey at 1 mg/kg, po and 0.5 mg/kg, iv; assay type: ADME, organism-based, Macaca mulatta; summary of the method: as §4
[20] = system: Canis familiaris; assay: Maximal decrease in peripheral blood lymphocyte in Beagle dog at 1 mg/kg, po after 24 hrs; assay type: functional, organism-based; design: dose 1 mg/kg; details: Canis lupus familiaris
Summary of the method: (§5)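 Complete blood counts run alongside plasma concentrations after a single 1.0 mpk oral dose in beagle dog or rhesus monkey. Lymphocyte counts followed over time, with PBL lowering assessed at 24 h postdose.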

[21] = system: Rhesus monkey; assay: Maximal decrease in peripheral blood lymphocyte in rhesus monkey at 1 mg/kg, po after 24 hrs; assay type: functional, organism-based; design: dose 1 mg/kg; details: Macaca mulatta; summary of the method: as §5
[22] = Half life in Beagle dog at 1 mg/kg, po and 0.5 mg/kg, iv; details: in vivo
[23] = Cmax in rhesus monkey at 1 mg/kg, po and 0.5 mg/kg, iv; assay type: ADME, organism-based, Macaca mulatta; details: in vivo; summary of the method: as §4
[24] = Bioavailability in rhesus monkey at 1 mg/kg, po and 0.5 mg/kg, iv; assay type: ADME, organism-based, Macaca mulatta; details: in vivo; summary of the method: as §4
[25] = Volume of distribution at steady state in rhesus monkey at 1 mg/kg, po and 0.5 mg/kg, iv; assay type: ADME, organism-based, Macaca mulatta; details: in vivo, read-out: Vdss
[26] = Half life in rhesus monkey at 1 mg/kg, po and 0.5 mg/kg, iv; details: in vivo
[27] = Volume of distribution at steady state in Beagle dog at 1 mg/kg, po and 0.5 mg/kg, iv; assay type: ADME, organism-based, Canis lupus familiaris; details: in vivo, read-out: Vdss

Sphingosine 1-phosphate receptor 2, sequence (O95136 whole entry): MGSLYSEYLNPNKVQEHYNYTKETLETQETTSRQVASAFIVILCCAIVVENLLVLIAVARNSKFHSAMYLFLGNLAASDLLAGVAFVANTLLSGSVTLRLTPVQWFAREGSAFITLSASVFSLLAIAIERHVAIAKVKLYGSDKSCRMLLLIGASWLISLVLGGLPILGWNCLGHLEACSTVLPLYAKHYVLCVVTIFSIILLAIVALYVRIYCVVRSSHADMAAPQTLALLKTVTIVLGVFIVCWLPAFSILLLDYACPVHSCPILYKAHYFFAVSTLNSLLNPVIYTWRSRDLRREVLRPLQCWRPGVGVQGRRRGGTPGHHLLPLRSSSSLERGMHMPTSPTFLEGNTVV
T1 sequence (P21453 whole entry): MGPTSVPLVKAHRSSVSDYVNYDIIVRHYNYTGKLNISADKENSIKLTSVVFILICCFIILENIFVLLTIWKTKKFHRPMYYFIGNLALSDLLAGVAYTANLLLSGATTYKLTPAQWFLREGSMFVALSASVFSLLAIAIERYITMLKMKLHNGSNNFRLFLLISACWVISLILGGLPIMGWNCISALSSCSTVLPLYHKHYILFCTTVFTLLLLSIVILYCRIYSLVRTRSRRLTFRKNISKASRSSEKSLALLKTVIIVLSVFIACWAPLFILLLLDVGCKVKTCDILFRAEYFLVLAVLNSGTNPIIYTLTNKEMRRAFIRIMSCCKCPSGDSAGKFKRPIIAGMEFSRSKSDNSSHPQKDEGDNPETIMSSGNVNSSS
Sphingosine 1-phosphate receptor 5, sequence (Q9H228 whole entry): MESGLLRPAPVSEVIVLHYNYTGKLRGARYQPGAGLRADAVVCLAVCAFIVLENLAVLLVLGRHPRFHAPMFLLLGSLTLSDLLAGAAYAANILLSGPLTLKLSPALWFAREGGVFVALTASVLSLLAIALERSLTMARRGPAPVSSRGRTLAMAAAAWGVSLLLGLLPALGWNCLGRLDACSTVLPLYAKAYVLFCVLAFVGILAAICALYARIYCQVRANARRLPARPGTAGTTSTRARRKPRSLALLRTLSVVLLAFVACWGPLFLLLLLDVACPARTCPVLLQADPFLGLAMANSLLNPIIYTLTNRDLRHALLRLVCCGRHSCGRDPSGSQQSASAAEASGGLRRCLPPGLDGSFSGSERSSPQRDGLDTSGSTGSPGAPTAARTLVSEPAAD
T2 sequence (Q99500 whole entry): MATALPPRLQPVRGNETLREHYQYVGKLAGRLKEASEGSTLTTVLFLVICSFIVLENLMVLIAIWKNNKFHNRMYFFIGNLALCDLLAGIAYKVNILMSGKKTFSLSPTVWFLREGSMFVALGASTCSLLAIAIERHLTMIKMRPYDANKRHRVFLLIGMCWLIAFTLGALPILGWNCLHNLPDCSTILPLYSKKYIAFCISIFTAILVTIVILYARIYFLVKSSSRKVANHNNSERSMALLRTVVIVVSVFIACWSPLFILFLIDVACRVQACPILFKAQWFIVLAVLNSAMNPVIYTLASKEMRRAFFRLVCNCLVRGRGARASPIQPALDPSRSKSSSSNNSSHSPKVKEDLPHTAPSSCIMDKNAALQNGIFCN

SMILES | IC50 [1] | IC50 [2] | IC50 [3] | IC50 [4] | IC50 [5] [µM] | EC50 [6] | ED50 [7] [mg/kg] | also measured
COc1cc(CN2CC(C(=O)O)C2)ccc1OCc1cc(-c2ccccc2)c(C(F)(F)F)s1 | 0.033 µM (antagonist) | 0.077 µM (antagonist) | > 10 µM | 2.8 µM (antagonist) | > 10 | 0.047 µM (agonist) | – | –
CCCCCCCCCc1ccc(CN2CC(C(=O)O)C2)cc1 | 0.018 µM (antagonist) | 0.011 µM (antagonist) | 4.9 µM (antagonist) | 5.4 µM (antagonist) | > 10 | – | 5.2 | bioavailability [8]: > 70%; half-life [9]: 1.4 h
O=C(O)C1CN(Cc2ccc(OCc3cc(-c4ccccc4)c(C(F)(F)F)s3)c(F)c2)C1 | 0.0027 µM (antagonist) | 0.041 µM (antagonist) | 2.1 µM (antagonist) | 2.7 µM (antagonist) | > 10 | 0.0013 µM (agonist) | – | –
CCCCCCCCCCCCC/C=C/[C@@H](O)[C@@H](N)COP(=O)(O)O | 0.00067 µM (antagonist) | – | 0.00026 µM (antagonist) | 0.034 µM (antagonist) | – | – | – | –
O=C(O)C1CN(Cc2ccc(OCc3cc(-c4ccccc4)c(C(F)(F)F)s3)c(C(F)(F)F)c2)C1 | 0.0077 µM (antagonist) | 0.021 µM (antagonist) | > 10 µM | 0.34 µM (antagonist) | > 10 | 0.0059 µM (agonist) | – | –
O=C(O)C1CCN(Cc2ccc(OCc3cc(-c4ccccc4)c(C(F)(F)F)s3)cc2)C1 (stereo unspecified) | 0.0043 µM (antagonist) | 0.12 µM (antagonist) | 1 µM (antagonist) | 0.79 µM (antagonist) | > 10 | 0.0024 µM (agonist) | – | –
Cc1cc(CN2CC(C(=O)O)C2)cc(C)c1OCc1cc(-c2ccccc2)c(C(F)(F)F)s1 | 0.004 µM (antagonist) | 0.012 µM (antagonist) | 10 µM | 0.12 µM (antagonist) | > 10 | 0.0013 µM (agonist) | – | –
CCCCCCCCCc1ccc(CN2CCC(C(=O)O)C2)cc1 (stereo unspecified) | 0.02 µM (antagonist) | 0.029 µM (antagonist) | 2.1 µM (antagonist) | 2.5 µM (antagonist) | > 10 | – | 23 | bioavailability [8]: > 70%; half-life [9]: 0.9 h
CCCCCCCCCc1ccc(CN2CCC(P(=O)(O)O)C2)cc1 (stereo unspecified) | 0.0069 µM (antagonist) | 0.0063 µM (antagonist) | 0.22 µM (antagonist) | 0.045 µM (antagonist) | > 10 | – | – | –
CCc1cc(CN2CC(C(=O)O)C2)ccc1OCc1cc(-c2ccccc2)c(C(F)(F)F)s1 | 0.0035 µM (antagonist) | 0.01 µM (antagonist) | 4.3 µM (antagonist) | > 10 µM | > 10 | 0.0014 µM (agonist) | – | –
CCCCCCCCc1ccc(CCC(N)(CO)CO)cc1 [FINGOLIMOD] | – | 2.1 µM (antagonist) | > 10 µM | > 10 µM | > 10 | – | 0.15 | –
CCCCCCCCOc1c(Br)cc(CNCCCP(=O)(O)O)cc1OC | – | – | – | 0.08 µM (antagonist) | – | – | – | –
Cc1cc(CN2CC(C(=O)O)C2)ccc1OCc1cc(-c2ccccc2)c(C(F)(F)F)s1 | 0.0018 µM (antagonist) | 0.013 µM (antagonist) | 7.5 µM (antagonist) | 1.5 µM (antagonist) | > 10 | 0.0008 µM (agonist) | 0.18 | clearance [10]: 8.2 mL/min/kg; half-life [12]: 8.9 h; bioavailability [16]: 100%; Cmax [17]: 3200 nM; clearance [18]: 0.5 mL/min/kg; clearance [19]: 1.3 mL/min/kg; bioavailability [13]: 88%; Activity [20]: Active; Activity [21]: Active; half-life [22]: 22.3 h; Cmax [23]: 1800 nM; bioavailability [24]: 96%; Vd [25]: 1.2 L/kg; Vd [14]: 5.7 L/kg; Cmax [15]: 500 nM; half-life [26]: 12.6 h; Vd [27]: 0.9 L/kg

The next lines start with results.

IC50 [1] | IC50 [2] | IC50 [3] | IC50 [4] | IC50 [5] [µM] | EC50 [6] | SMILES | ED50 [7] [mg/kg] | also measured
0.025 µM (antagonist) | > 10 µM | > 10 µM | > 10 µM | > 10 | – | FC(F)(F)c1sc(-c2nc(-c3ccccc3)no2)cc1-c1ccccc1 | – | –
0.0075 µM (antagonist) | 0.033 µM (antagonist) | > 10 µM | 0.64 µM (antagonist) | > 10 | 0.0027 µM (agonist) | O=C(O)C1CN(Cc2cc(Cl)c(OCc3cc(-c4ccccc4)c(C(F)(F)F)s3)c(Cl)c2)C1 | – | –
0.0083 µM (antagonist) | 0.016 µM (antagonist) | 1 µM (antagonist) | 10 µM | > 10 | 0.0002 µM (agonist) | O=C(O)C1CN(Cc2ccc(-c3noc(-c4cc(-c5ccccc5)c(C(F)(F)F)s4)n3)cc2)C1 | 0.07 | clearance [10]: 2.2 mL/min/kg; EC50 [11]: 0.017 µM (agonist); half-life [12]: 10.5 h; bioavailability [13]: 64%; Vd [14]: 1.9 L/kg; Cmax [15]: 1300 nM
0.078 µM (antagonist) | > 10 µM | > 10 µM | > 10 µM | > 10 | – | FC(F)(F)c1sc(-c2nc(-c3ccc(Cl)cc3Cl)no2)cc1-c1ccccc1 | – | –
0.013 µM (antagonist) | 0.053 µM (antagonist) | > 10 µM | 2.4 µM (antagonist) | > 10 | 0.0033 µM (agonist) | O=C(O)C1CN(Cc2ccc(OCc3cc(-c4ccccc4)c(C(F)(F)F)s3)c(Br)c2)C1 | – | –
0.0032 µM (antagonist) | 0.018 µM (antagonist) | 2 µM (antagonist) | 1.3 µM (antagonist) | > 10 | 0.0014 µM (agonist) | O=C(O)C1CN(Cc2ccc(OCc3cc(-c4ccccc4)c(C(F)(F)F)s3)c(Cl)c2)C1 | 0.54 | clearance [10]: 8.2 mL/min/kg; half-life [12]: 7 h; bioavailability [13]: 62%; Vd [14]: 3.8 L/kg; Cmax [15]: 500 nM
– | 4.6 µM (antagonist) | > 10 µM | > 10 µM | > 10 | – | FC(F)(F)c1cccc(-c2noc(-c3cc(-c4ccccc4)c(C(F)(F)F)s3)n2)c1 | – | –
